These results are taken from ChEMBL document CHEMBL4834419 (J Med Chem, 2021).

Structures are written as SMILES.

The EC50 is the concentration at which the effect is half-maximal. The term Cmax denotes the highest concentration seen after dosing.

In data set [1] the target is T1, Retinoic acid receptor alpha (Homo sapiens) (UniProt P10276).
T1 sequence (whole entry): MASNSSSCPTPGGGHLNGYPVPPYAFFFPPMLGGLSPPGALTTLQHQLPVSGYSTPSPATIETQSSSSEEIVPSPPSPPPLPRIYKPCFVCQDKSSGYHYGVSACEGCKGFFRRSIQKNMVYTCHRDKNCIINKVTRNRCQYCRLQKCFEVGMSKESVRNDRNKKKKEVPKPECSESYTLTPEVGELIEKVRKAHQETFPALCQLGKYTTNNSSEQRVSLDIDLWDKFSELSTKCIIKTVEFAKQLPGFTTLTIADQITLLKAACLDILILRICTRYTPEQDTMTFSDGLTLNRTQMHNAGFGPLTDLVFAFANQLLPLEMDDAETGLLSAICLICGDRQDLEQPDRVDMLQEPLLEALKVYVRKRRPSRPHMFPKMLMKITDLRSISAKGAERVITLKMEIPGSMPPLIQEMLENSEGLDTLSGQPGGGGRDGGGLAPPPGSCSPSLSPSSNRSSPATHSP
In words: Agonist activity against human RARalpha in human HEK293T cells co-expressing pFR/pRL-Luc assessed as receptor activation at 10 uM incubated for 14 to 16 hrs by hybrid reporter gene assay relative to bexarotene. The data set is classed as cell-based. The note with it: filed as agonist, time 14-16 hrs. In outline:
(§1)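 Gal4 hybrid reporter assay in HEK293T cells, seeded 24 h before transfection (Lipofectamine LTX, Opti-MEM) with pFR-Luc, pRL-SV40 and pFA-CMV plasmid carrying the hinge region and LBD of the human receptor. After 5 h, compound added in 0.1% DMSO, with 0.1% DMSO alone as untreated control. Dual-Glo luciferase read after 14−16 h; firefly/renilla normalized; duplicates, ≥2 independent experiments.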

The target of data set [2] is T2, Oxysterols receptor LXR-beta (Homo sapiens) (UniProt P55055).
T2 sequence (whole entry): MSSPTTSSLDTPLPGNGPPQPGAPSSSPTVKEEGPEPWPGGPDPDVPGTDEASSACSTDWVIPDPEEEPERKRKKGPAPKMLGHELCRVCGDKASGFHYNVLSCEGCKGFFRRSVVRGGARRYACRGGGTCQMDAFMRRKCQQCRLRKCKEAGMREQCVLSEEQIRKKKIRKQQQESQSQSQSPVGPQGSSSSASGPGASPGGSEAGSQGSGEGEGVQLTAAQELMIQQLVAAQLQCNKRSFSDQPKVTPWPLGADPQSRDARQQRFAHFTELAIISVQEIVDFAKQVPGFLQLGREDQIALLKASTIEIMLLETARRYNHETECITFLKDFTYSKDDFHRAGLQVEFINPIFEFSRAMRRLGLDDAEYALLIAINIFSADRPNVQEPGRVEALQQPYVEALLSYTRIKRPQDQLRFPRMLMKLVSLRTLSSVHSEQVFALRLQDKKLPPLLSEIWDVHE
Put plainly: Agonist activity against human LXRbeta in human HEK293T cells co-expressing pFR/pRL-Luc assessed as receptor activation at 10 uM incubated for 14 to 16 hrs by hybrid reporter gene assay relative to bexarotene. The data set is classed as cell-based. The conditions noted are these: filed as agonist, time 14-16 hrs. In outline: as §1
On the technique in general: Reporter assays use an easily measured gene product as a stand-in for the process of interest.

For data set [3], the target named is T3, Retinoic acid receptor RXR-beta (Homo sapiens, UniProt P28702).
T3 sequence (P28702 whole entry): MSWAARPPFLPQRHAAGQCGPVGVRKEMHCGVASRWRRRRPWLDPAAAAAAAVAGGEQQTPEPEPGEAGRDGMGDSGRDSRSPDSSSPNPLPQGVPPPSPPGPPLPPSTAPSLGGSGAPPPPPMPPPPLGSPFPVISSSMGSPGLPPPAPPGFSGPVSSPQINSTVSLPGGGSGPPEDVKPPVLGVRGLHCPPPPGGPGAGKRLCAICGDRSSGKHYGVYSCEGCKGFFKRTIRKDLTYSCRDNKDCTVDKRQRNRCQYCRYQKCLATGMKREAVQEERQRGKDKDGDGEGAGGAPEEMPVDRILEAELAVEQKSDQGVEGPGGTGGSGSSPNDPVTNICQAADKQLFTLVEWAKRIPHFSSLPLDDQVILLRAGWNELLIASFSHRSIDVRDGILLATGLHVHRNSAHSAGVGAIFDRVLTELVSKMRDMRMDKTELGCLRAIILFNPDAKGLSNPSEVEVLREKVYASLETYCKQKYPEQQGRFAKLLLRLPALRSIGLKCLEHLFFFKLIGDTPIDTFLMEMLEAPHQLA
Put plainly: Agonist activity at human RXRbeta transfected in human HEK293T cells co-expressing pFR/pRL-Luc incubated for 14 to 16 hrs by hybrid reporter gene assay. The data set is classed as cell-based.

A short description of data set [4]: Plasma concentration in mouse at 10 mg/kg, po measure after 3 hrs. The data set is classed as ADME, organism-based. In short, it runs like this:
(§2)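 Mice, n = 3, received a single oral dose of 10 mg/kg in water with 1% hydroxypropyl methylcellulose/Tween 80 (99:1). Tail-vein blood was drawn at 30 and 60 min and tissue collected at 3 h. Compound was quantified by LC−MS and PK derived by noncompartmental analysis.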

Data set [5] can be described thus: Cmax in mouse at 10 mg/kg, po. The data set is classed as ADME, organism-based. Further details: route oral, dose 10 mg/kg. The note with it: in vivo. In short, it runs like this: as §2
The target of data set [6] is T4, Bile acid receptor (Homo sapiens) (UniProt Q96RI1).
T4 sequence (whole entry): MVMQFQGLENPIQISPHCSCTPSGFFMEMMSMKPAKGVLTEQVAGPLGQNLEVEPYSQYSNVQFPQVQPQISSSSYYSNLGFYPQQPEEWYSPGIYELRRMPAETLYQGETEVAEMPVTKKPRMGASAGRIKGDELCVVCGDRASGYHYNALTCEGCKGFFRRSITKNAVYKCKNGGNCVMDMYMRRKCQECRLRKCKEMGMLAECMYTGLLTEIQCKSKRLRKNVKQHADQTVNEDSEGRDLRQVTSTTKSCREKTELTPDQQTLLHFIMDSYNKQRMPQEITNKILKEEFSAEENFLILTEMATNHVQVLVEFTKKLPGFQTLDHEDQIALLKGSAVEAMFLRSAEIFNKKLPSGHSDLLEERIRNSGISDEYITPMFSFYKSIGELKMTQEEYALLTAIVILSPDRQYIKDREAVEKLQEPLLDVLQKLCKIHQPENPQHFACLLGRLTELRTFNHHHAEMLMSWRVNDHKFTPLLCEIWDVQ
Put plainly: Agonist activity against human FXR in human HEK293T cells co-expressing pFR/pRL-Luc assessed as receptor activation at 10 uM incubated for 14 to 16 hrs by hybrid reporter gene assay relative to bexarotene. The data set is classed as cell-based. The conditions noted are these: filed as agonist, time 14-16 hrs. In outline:
as §1

Regarding `O=C(O)CCCc1cc(-c2cc(Cl)cc(Cl)c2)n(-c2ccccc2)n1`, the Activity in data set [1] worked out at 1%; in data set [2], 2%; in data set [6], 1%. Moreover, a half-maximal response in data set [3] (EC50) required 0.35 µM. Moreover, in data set [4], the concentration at 3 h worked out at 35000 ng/mL. The same compound came in with a Cmax in data set [5] of 35000 ng/mL.
